Measurements reported in ChEMBL document CHEMBL2034857, “Discovery of the macrocycle (9E)-15-(2-(pyrrolidin-1-yl)ethoxy)-7,12,25-trioxa-19,21,24-triaza-tetracyclo[18.3.1.1(2,5).1(14,18)]hexacosa-1(24),2,4,9,14(26),15,17,20,22-nonaene (SB1578), a potent inhibitor of janus kinase 2/fms-like tyrosine kinase-3 (JAK2/FLT3) for the treatment of rheumatoid …” (J Med Chem, 2012).

How the values were obtained:
[1] = Oral bioavailability in rhesus monkey at 20 mg/kg; format: ADME, organism-based, Macaca mulatta; settings: in vivo
Summary of the method: (§1)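 Single oral gavage at 50 (mouse, rat), 5 (dog) or 20 (monkey) mg/kg; rodents and monkeys received suspensions in 0.5% methylcellulose/0.1% Tween 80, dogs gelatin capsules. Serial blood taken 0–24 h into K3EDTA, plasma stored at −70 °C. Parameters estimated by noncompartmental analysis, n = 3 per species (mouse values from mean concentration–time data, 3 mice per time point).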

Mus musculus = test: Antiarthritic activity in B10/R3 mouse immunized with bovine type2 collagen in Freund's complete adjuvant assessed as inhibition of increase in clinical arthritic scores at 210 mg/kg, po administered bid for 10 days measured for 10 days; format: functional; settings: B10/R3, 240 h
[2] = biological target: Tyrosine-protein kinase JAK2 (Homo sapiens, UniProt O60674); test: Inhibition of recombinant JAK2 using poly(Glu,Ala,Tyr) as substrate after 2 hrs by luminometric assay
[3] = biological target: T1, Receptor-type tyrosine-protein kinase FLT3 (Homo sapiens, UniProt P36888); test: Inhibition of recombinant FLT3 using poly(Glu,Tyr) as substrate after 2 hrs by luminometric assay
T1 sequence (P36888 whole entry): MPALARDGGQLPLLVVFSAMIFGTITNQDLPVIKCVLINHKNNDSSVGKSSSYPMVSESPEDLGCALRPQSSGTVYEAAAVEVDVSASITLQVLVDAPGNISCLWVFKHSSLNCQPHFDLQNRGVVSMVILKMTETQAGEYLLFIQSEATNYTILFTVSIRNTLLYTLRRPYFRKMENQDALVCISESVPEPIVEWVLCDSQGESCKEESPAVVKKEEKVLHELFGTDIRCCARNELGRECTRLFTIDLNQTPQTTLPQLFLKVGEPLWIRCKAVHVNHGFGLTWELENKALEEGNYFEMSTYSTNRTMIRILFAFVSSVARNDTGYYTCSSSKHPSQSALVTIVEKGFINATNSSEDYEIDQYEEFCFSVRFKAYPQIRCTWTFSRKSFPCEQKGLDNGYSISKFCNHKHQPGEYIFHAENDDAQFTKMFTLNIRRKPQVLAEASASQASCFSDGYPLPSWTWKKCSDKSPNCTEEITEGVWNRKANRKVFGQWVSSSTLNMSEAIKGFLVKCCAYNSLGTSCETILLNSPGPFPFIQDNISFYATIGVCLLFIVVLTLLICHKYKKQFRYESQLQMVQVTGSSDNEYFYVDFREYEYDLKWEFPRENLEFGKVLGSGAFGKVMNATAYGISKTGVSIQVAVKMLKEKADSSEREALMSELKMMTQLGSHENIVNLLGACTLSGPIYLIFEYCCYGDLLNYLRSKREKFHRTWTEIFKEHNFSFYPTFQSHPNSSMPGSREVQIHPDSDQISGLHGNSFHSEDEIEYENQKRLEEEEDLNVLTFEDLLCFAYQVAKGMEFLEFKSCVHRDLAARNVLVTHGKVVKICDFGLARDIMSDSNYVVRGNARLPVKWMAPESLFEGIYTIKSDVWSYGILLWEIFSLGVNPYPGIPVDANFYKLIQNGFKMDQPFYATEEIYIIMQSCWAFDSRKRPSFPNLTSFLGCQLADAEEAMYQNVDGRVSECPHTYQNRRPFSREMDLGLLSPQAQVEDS

[4] = Kinetic solubility in PBS buffer at pH 7; format: physicochemical; settings: read-out: Kinetic_solubility
Cytochrome P450 3A4 = Cytochrome P450 3A4 (Homo sapiens, UniProt P08684); test: Inhibition of CYP3A4 in human liver microsomes using testosterone as substrate by LC-MS/MS analysis; format: ADME, Microsome
[5] = Half life in human liver microsomes; format: ADME, Microsome
hERG = hERG (Homo sapiens, UniProt Q12809); test: Displacement of dofetilide from human ERG at 10 uM; settings: probe dofetilide
[6] = Half life in human liver microsomes at 5 uM; format: ADME, Microsome
Summary of the method: (§2)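 Compound at 5 μM with human, mouse or dog microsomes at 0.87 mg/mL, or rat and monkey microsomes at 1 mg/mL, in 50 mM potassium phosphate pH 7.4 with NADPH regenerating system at 37 °C.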

[7] = Half life in mouse liver microsomes at 5 uM; format: ADME, Microsome; summary of the method: as §2
[8] = Half life in dog liver microsomes at 5 uM; format: ADME, Canis lupus familiaris, Microsome; summary of the method: as §2
[9] = Half life in rhesus monkey live microsomes at 5 uM; format: ADME, Macaca mulatta; settings: liver microsomes; summary of the method: as §2
Cytochrome P450 1A2 [10] = biological target: T2, Cytochrome P450 1A2 (Homo sapiens, UniProt P05177); test: Inhibition of CYP1A2 in human liver microsomes using phenacetin as substrate by LC-MS/MS analysis; format: ADME, Microsome
T2 sequence (P05177 whole entry): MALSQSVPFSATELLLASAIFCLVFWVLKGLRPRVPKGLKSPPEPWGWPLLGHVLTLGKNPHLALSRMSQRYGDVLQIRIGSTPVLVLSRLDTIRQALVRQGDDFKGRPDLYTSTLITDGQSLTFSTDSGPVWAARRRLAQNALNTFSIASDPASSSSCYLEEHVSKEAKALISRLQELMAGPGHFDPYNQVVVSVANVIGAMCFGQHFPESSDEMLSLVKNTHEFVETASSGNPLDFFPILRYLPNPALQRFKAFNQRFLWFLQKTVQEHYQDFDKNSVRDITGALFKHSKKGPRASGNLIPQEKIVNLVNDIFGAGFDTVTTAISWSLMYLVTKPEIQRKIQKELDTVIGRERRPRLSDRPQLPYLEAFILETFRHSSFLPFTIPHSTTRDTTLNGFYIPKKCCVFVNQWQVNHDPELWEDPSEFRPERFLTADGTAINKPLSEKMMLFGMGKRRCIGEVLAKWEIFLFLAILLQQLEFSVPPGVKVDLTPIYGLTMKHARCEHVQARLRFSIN

Cytochrome P450 1A2 [11] = biological target: T2, Cytochrome P450 1A2; test: Induction of CYP1A2 in human liver microsomes; format: ADME, Microsome
[12] = Plasma protein binding in human at 1000 ng/mL by equilibrium dialysis; format: ADME, cell-free; settings: read-out: PPB
Summary of the method: (§3)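 Equilibrium dialysis of plasma (mouse, rat, dog, monkey, human) spiked to 1000 ng/mL final against PBS, 4 h at 37 °C; buffer side extracted with MTBE in triplicate and analyzed by LC-MS/MS.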

[13] = Plasma protein binding in monkey at 1000 ng/mL by equilibrium dialysis; format: ADME, cell-free, Macaca mulatta; settings: rhesus monkey, read-out: PPB (converted); summary of the method: as §3
[14] = Cmax in BALB/c nude mouse at 50 mg/kg, po; format: ADME, organism-based; design: dose 50 mg/kg, route oral; settings: in vivo; summary of the method: as §1
[15] = AUC (0 to infinity) in BALB/c nude mouse at 50 mg/kg, po; format: ADME, organism-based; design: time infinity, dose 50 mg/kg, route oral; settings: plasma; summary of the method: as §1
[16] = Terminal half life in Wistar rat at 50 mg/kg, po; format: ADME, organism-based; design: dose 50 mg/kg, route oral; settings: in vivo, read-out: beta t1/2 (converted)
Summary of the method: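 Single oral dose by gavage as suspension in 0.5% methylcellulose/0.1% Tween 80 (mouse, rat, monkey) or in gelatin capsules (dog). Serial blood samples taken from 0 to 24 h into K3EDTA tubes; plasma stored at −70 °C until analysis. Parameters derived by noncompartmental methods. Rat, dog and monkey n = 3; mouse values estimated from mean concentration-time data, n = 3 mice per time point.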

[17] = Oral bioavailability in Wistar rat at 50 mg/kg; format: ADME, organism-based; settings: in vivo; summary of the method: as §1
[18] = AUC (0 to infinity) in beagle dog at 5 mg/kg, po; format: ADME, organism-based, Canis lupus familiaris; design: time infinity, dose 5 mg/kg, route oral; settings: plasma; summary of the method: as §1
[19] = Cmax in rhesus monkey at 20 mg/kg, po; format: ADME, organism-based, Macaca mulatta; design: dose 20 mg/kg, route oral; settings: in vivo; summary of the method: as §1

Sequence of hERG (Q12809 whole entry): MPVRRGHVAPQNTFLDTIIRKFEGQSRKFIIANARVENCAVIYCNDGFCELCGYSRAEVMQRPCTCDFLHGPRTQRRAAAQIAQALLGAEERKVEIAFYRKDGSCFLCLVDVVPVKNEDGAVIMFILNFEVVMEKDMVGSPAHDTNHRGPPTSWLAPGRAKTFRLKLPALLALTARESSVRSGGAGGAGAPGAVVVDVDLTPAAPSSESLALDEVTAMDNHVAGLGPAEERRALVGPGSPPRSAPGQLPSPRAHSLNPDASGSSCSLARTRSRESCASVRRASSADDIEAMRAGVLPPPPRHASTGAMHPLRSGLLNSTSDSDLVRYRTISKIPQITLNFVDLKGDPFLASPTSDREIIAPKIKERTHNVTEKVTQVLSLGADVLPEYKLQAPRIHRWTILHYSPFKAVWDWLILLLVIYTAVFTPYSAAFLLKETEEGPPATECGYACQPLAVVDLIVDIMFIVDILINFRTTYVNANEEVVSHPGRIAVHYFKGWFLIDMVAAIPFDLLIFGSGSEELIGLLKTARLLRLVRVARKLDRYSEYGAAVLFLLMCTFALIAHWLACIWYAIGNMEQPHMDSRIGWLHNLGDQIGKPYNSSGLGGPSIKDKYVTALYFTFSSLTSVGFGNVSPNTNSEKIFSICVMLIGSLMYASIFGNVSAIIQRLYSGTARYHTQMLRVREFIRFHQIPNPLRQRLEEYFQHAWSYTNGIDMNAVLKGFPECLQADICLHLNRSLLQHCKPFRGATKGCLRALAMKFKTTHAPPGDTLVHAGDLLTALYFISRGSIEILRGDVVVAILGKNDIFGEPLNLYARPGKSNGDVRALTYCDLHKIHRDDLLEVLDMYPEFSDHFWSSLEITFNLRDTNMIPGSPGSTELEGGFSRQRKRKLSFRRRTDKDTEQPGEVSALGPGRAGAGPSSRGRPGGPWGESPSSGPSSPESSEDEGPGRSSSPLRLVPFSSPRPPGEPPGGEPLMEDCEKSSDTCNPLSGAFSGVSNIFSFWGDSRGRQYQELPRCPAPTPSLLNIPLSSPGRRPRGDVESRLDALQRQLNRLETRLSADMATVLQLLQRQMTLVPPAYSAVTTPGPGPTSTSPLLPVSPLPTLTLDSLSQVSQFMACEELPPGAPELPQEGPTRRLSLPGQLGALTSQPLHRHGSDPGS
Sequence of Cytochrome P450 3A4 (P08684 whole entry): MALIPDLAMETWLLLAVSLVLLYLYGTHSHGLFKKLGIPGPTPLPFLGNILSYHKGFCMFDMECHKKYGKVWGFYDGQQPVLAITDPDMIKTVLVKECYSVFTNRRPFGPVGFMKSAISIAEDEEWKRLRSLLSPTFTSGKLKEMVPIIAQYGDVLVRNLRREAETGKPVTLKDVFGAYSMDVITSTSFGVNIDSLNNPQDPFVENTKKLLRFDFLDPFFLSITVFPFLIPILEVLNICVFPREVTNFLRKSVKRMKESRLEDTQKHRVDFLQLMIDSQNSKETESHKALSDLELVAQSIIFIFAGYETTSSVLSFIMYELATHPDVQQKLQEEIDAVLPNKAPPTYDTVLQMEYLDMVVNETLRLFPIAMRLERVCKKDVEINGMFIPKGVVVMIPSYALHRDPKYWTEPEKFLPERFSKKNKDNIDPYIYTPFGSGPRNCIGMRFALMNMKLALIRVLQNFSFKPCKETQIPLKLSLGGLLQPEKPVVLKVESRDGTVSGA
Sequence of Tyrosine-protein kinase JAK2 (O60674 whole entry): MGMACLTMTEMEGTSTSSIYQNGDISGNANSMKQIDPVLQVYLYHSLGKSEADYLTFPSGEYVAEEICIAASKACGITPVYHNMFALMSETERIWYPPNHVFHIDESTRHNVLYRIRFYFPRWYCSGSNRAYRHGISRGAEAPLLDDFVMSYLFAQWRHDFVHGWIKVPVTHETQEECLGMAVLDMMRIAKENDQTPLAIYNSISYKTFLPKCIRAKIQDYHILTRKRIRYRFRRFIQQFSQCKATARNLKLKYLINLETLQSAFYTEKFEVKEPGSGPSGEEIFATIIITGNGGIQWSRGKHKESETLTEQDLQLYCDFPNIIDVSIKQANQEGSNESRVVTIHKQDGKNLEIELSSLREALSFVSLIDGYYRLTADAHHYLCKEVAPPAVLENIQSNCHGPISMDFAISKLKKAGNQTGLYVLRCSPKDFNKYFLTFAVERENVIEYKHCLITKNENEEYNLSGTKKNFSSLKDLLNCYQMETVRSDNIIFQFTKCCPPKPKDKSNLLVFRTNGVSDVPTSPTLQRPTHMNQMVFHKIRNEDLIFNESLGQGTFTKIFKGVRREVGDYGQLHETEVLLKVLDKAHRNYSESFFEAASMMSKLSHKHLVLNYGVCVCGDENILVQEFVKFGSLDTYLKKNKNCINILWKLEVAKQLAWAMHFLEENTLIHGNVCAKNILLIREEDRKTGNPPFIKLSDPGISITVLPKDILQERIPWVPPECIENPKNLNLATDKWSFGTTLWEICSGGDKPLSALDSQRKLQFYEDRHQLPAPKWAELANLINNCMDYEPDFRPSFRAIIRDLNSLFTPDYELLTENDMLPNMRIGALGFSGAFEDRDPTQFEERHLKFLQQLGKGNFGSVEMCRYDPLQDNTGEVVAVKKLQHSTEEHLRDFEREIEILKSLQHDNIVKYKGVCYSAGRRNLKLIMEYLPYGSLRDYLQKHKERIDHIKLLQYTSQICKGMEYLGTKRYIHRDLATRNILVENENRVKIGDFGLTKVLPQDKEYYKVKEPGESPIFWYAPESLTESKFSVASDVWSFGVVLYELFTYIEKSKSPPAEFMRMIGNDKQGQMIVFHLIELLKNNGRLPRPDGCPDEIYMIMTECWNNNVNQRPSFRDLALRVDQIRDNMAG

**Q.** With `C1=C2COC/C=C/COCc3cc(ccc3OCCN3CCCC3)Nc3nccc(n3)C(=C1)O2` (mixture of isomers) [CT-1578] as the compound, how does the bioavailability [1] read?
**A.** 32%

**Q.** What about the inhibition in vivo at 210 mg/kg (Mus musculus) of the same compound?
**A.** 59%

**Q.** What about the IC50 [2] of the same compound?
**A.** 0.046 µM

**Q.** And the IC50 [3]?
**A.** 0.06 µM

**Q.** And the solubility kinetic [4]?
**A.** > 0.25 mg/mL

**Q.** And the IC50 (Cytochrome P450 3A4)?
**A.** > 10 µM

**Q.** What about the half-life [5] of the same compound?
**A.** > 1 h

**Q.** And the inhibition at 10 µM (hERG)?
**A.** 14%

**Q.** And the half-life at 5 µM [6]?
**A.** > 1 h

**Q.** And the half-life at 5 µM [7]?
**A.** > 1 h

**Q.** And the half-life at 5 µM [8]?
**A.** > 1 h

**Q.** What about the half-life at 5 µM [9] of the same compound?
**A.** 0.383 h

**Q.** And the IC50 (Cytochrome P450 1A2 [10])?
**A.** > 10 µM

**Q.** And the Activity (Cytochrome P450 1A2 [11])?
**A.** Not Active

**Q.** And the fraction unbound at 1000 ng/mL [12]?
**A.** 0.01

**Q.** And the fraction unbound at 1000 ng/mL [13]?
**A.** 0.013

**Q.** And the Cmax [14]?
**A.** 1.23 µg/mL

**Q.** And the AUC(0-inf) [15]?
**A.** 2.02 µg·h/mL

**Q.** And the half-life [16]?
**A.** 3.6 h

**Q.** And the bioavailability [17]?
**A.** 6%

**Q.** What about the AUC(0-inf) [18] of the same compound?
**A.** 0.096 µg·h/mL

**Q.** What about the Cmax [19] of the same compound?
**A.** 1.98 µg/mL
